High-throughput results: PubChem, several laboratories
Dynein cargo inh: inhibitors of GR-EGFP nuclear translocation, primary screen, dynein cargo transport inhibitor project, imaging, high-content, 3617.4 mouse cells. test concentration mostly 20 µM; stimulated with dexamethasone, 1 µM; stronger effect = lower value. z-score, hits read low. 220,000 compounds, 0.47% hits. AID 1381, 2008;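 active means plate z-score of nuclear minus cytoplasmic receptor signal below a set negative limit, without overly bright fluorescence or cell loss, cut at about -3.5 in these data, passing the limit was not always enough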;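 further: z-score of nuclear minus cytoplasmic ring GR-EGFP intensity difference per well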
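Schedule: 48 h induction, then 1 h compound, then 30 min agonist, 37 °C. Buffer or medium: tetracycline-free induction medium containing charcoal-stripped FBS. Reagent: 1.0 µM final dexamethasone stimulus. Evaluation: nuclear versus cytoplasmic GR-EGFP signal, averaged per well. Signal: high-content fluorescence imaging after fixation.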
bCat KO growth: primary screen for growth suppressors in beta-catenin knockout HCT116 cells (colon tumor, human). HCT116 beta-catenin knockout viability, CellTiter-Glo, 60 h; stronger effect = lower value. viability, % at 10 µM. 140,000 compounds, 1.5% hits. AID 818, 2007;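 active means viability at or under a set limit, the compound median less 4 SD, cut at about 6% in these data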;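 further: 0% = Hyamine 1622 control at 20 µM and 100% = untreated cell control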
Autophagy mod: autophagy modulators in MEF cells, primary screen, imaging, high-content, MEF GFP-LC3. MEF GFP-LC3 puncta imaging; test concentration mostly 10 µM. calls only at 10 µM (by protocol). 190,000 compounds, 0.98% hits. AID 463193, 2010;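 active means percentage of spot-positive cells more than 3 SD above its plate mean, without a fluorescence outlier flag or 80% toxicity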;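 further: spot-positive cell cutoff set from DMSO-treated cells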
HCT116 PTEN-null: growth suppression of PTEN-null HCT116, primary screen, cell-based, CellTiter-Glo. AID 827, 2007. 140,000 compounds, 1.2% hits. viability, % at 10 µM. HCT116 PTEN-null viability, 60 h; stronger effect = lower value;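 active means viability at or below a set limit, 4 SD under the median of all tested compounds, cut at about 3.7% in these data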;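 further: PTEN knockout HCT116 line with beta catenin targeted HCT116 as companion control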
SDO1 yeast rescue: growth rescue of sdo1-depleted yeast, primary screen, S. cerevisiae, bone marrow failure model; S. cerevisiae sdo1-depleted JHY4D growth rescue, OD600 30 h; stronger effect = higher value; pdr5 snq2 efflux-pump mutant strain; z-score at 10 µM; 140,000 compounds, 0.21% hits; AID 817, 2007;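 active means z-score above 3 at both the 24 hr and the 30 hr optical density reads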;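 further: z-score against mean and SD of all compound wells on the same plate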
* = called active by the depositor. An excerpt weighted towards active compounds, which were near 2.2% of everything screened.

`COc1ccc(C(=O)NNC2=Nc3cccc4cccc2c34)cc1` gave Dynein cargo inh -0.561 and Autophagy mod active.
Screening COc1cc(C2c3c(oc4ccccc4c3=O)C(=O)N2Cc2ccco2)ccc1O (centres undefined) returned Dynein cargo inh -0.589, bCat KO growth 90.7, Autophagy mod inactive, HCT116 PTEN-null 86.0 and SDO1 yeast rescue -0.08.
For COc1ccc(-c2[nH]c(-c3ccc4c(c3)OCO4)nc2-c2ccccc2)cc1 the results were Dynein cargo inh -0.215, bCat KO growth 1.3*, Autophagy mod inactive, HCT116 PTEN-null 1.4* and SDO1 yeast rescue -1.81.
For COc1cc(CN2CCN(c3cccc(C)c3C)CC2)cc(Br)c1O the results were Dynein cargo inh 1.07, bCat KO growth 94.4, Autophagy mod inactive, HCT116 PTEN-null 98.2 and SDO1 yeast rescue 0.35.
Screening CCN1C/C(=C\c2cccc([N+](=O)[O-])c2)C(=O)/C(=C/c2cccc([N+](=O)[O-])c2)C1 returned Dynein cargo inh -3.75*, bCat KO growth 1.6*, Autophagy mod inactive, HCT116 PTEN-null 1.4* and SDO1 yeast rescue -1.45.
O=C(Cn1nc(C(F)(F)F)c2c1CCC2)NCc1ccc(Cl)cc1 was read as Dynein cargo inh -0.319, bCat KO growth 90.5, Autophagy mod inactive, HCT116 PTEN-null 93.4 and SDO1 yeast rescue -0.78.
Screening CCCc1nn(C)c(C(=O)Nc2ccc(CC)cc2)c1Cl returned Dynein cargo inh -0.0823, bCat KO growth 88.8, Autophagy mod inactive, HCT116 PTEN-null 93.1 and SDO1 yeast rescue -0.53.
`COc1ccc(Nc2nc(N3CCCC3)c3ccccc3n2)cc1` gave Dynein cargo inh -0.997, bCat KO growth 1.7*, Autophagy mod inactive, HCT116 PTEN-null 1.9* and SDO1 yeast rescue -0.49.
Screening Nc1c(C(=O)Nc2ccccc2F)sc2nc(Cc3ccccc3)cc(C(F)(F)F)c12 returned Dynein cargo inh inactive, bCat KO growth 92.6, Autophagy mod active, HCT116 PTEN-null 94.3 and SDO1 yeast rescue 0.02.
CCOC(=O)c1sc(NC(=O)Nc2ccc(Cl)cc2)cc1C was read as Dynein cargo inh 1.01, bCat KO growth 5.2*, Autophagy mod inactive, HCT116 PTEN-null 5.0 and SDO1 yeast rescue -1.97.
`COc1cccc(-c2noc(C3CCCN(S(=O)(=O)c4cccc(Cl)c4C)C3)n2)c1` (centres undefined) gave Dynein cargo inh 1.01, bCat KO growth 90.3, Autophagy mod inactive, HCT116 PTEN-null 93.1 and SDO1 yeast rescue -0.4.
Screening COCCNC(=O)/C(C#N)=C/c1ccc(OCc2ccc(F)cc2)cc1 returned Dynein cargo inh -0.549 and Autophagy mod inactive.
CCOc1ccccc1-n1c(CN2CCN(C(=O)c3ccco3)CC2)nc2ccccc2c1=O was read as Dynein cargo inh -0.166, bCat KO growth 3.6*, Autophagy mod inactive, HCT116 PTEN-null 2.5* and SDO1 yeast rescue 0.51.
Screening Cc1cccc(S(=O)(=O)Nc2ccc(C)c3c2OC(C)(C)C3)c1 returned Dynein cargo inh -0.00791, bCat KO growth 90.9, Autophagy mod active, HCT116 PTEN-null 92.3 and SDO1 yeast rescue 0.4.
For c1coc(CNc2nc3ccccc3n2CCN2CCOCC2)c1 the results were Dynein cargo inh 1.53, bCat KO growth 89.0, Autophagy mod inactive, HCT116 PTEN-null 87.9 and SDO1 yeast rescue 1.26.
For CCOCCCNC(=O)C(NC(=O)c1ccc2c(c1)OCO2)c1ccccc1 (centres undefined) the results were Dynein cargo inh 2.12 and Autophagy mod active.
Screening COc1ccc(C2(C)NC(=O)N(CC(=O)NCCC3=CCCCC3)C2=O)cc1OC (centres undefined) returned Dynein cargo inh 0.0769, bCat KO growth 96.9, Autophagy mod inactive, HCT116 PTEN-null 90.4 and SDO1 yeast rescue 1.05.
Screening O=C(N/N=C/c1cn(-c2ccccc2)nc1-c1ccc([N+](=O)[O-])cc1)c1ccncc1 returned Dynein cargo inh 0.126.
`Cc1ccc(C)c(OCC(=O)N/N=C/c2c(C)nn(-c3ccccc3)c2Cl)c1C` gave Dynein cargo inh -0.191, bCat KO growth 2.1*, Autophagy mod inactive, HCT116 PTEN-null 1.8* and SDO1 yeast rescue -0.19.
`CCOC(=O)c1cn2c3c(c(F)c(F)cc3c1=O)SC(N1CCOCC1)=N2` gave Dynein cargo inh -1.75 and Autophagy mod inactive.
`c1ccc(-c2nc(N3CCOCC3)c3ccccc3n2)nc1` gave Dynein cargo inh -1.07, bCat KO growth 7.5, Autophagy mod inactive, HCT116 PTEN-null 3.3* and SDO1 yeast rescue -0.67.
Screening Cc1ccc(C(=O)Oc2ccc(/C=N/NC(N)=O)cc2)cc1 returned Dynein cargo inh 0.125 and Autophagy mod inactive.
CCOC(=O)c1cc2sc(C)cc2n1C(C)C(=O)OCC (centres undefined) was read as Dynein cargo inh 2.79, bCat KO growth 87.2, Autophagy mod inactive, HCT116 PTEN-null 84.1 and SDO1 yeast rescue 0.05.
`Cn1nc(-c2ccc(Cl)cc2)c2cc(C(=O)NCC3CCCO3)sc21` (centres undefined) gave Dynein cargo inh -1.39, bCat KO growth 53.3, Autophagy mod inactive, HCT116 PTEN-null 58.4 and SDO1 yeast rescue -1.59.
Screening CCN(CC)c1ccc2c(c1)OC(N)=C(C#N)C2c1cccnc1 (centres undefined) returned Dynein cargo inh 1.57, bCat KO growth 16.6, Autophagy mod active, HCT116 PTEN-null 18.0 and SDO1 yeast rescue -0.24.
Screening CC(=O)Nc1ccc(/C(C)=N/NS(=O)(=O)c2ccccc2)cc1 returned Dynein cargo inh -0.646, bCat KO growth 98.0, Autophagy mod inactive, HCT116 PTEN-null 100.6 and SDO1 yeast rescue 1.08.
COc1ccc(C(=O)Oc2c(CN3CCOCC3)cc(Cl)c3cccnc23)cc1 was read as Dynein cargo inh 0.639, bCat KO growth 4.9*, Autophagy mod inactive, HCT116 PTEN-null 3.1* and SDO1 yeast rescue -1.49.
For CSCCCNC(=S)Nc1cccc(S(=O)(=O)NC2=NCCC2)c1 the results were Dynein cargo inh -0.355 and Autophagy mod active.
COc1ccc(C2(O)CCN(CC(=O)Nc3nccs3)CC2)c(OC)c1 was read as Dynein cargo inh 0.575, bCat KO growth 90.5, Autophagy mod inactive, HCT116 PTEN-null 92.1 and SDO1 yeast rescue 0.14.
Cc1ccc2oc3c(c(=O)c2c1)C(c1cccc(Br)c1)N(Cc1ccco1)C3=O (centres undefined) was read as Dynein cargo inh 1.3, bCat KO growth 56.4, Autophagy mod inactive, HCT116 PTEN-null 28.2 and SDO1 yeast rescue 0.44.
For COc1ccc(NC(=O)CCCn2c(=O)c3sccc3n(Cc3ccccc3C)c2=O)cc1 the results were Dynein cargo inh -0.993, bCat KO growth 81.5, Autophagy mod inactive, HCT116 PTEN-null 95.3 and SDO1 yeast rescue -0.38.
CC(=O)Nc1ccc(NC(=O)CSc2nnc(-c3ccco3)o2)cc1 was read as Dynein cargo inh -0.176 and Autophagy mod active.
Screening Cc1ccccc1NC(=O)Cc1nc(CSc2nnc(-c3ccc4c(c3)OCO4)o2)cs1 returned Dynein cargo inh -0.66, bCat KO growth 98.1, Autophagy mod inactive, HCT116 PTEN-null 91.6 and SDO1 yeast rescue -1.57.
O=C(Nc1ccc(Cl)cc1)N1CCC(CO)(Cc2ccccc2)CC1 was read as Dynein cargo inh -0.729 and Autophagy mod inactive.
